Screening data deposited in PubChem BioAssay by The Scripps Research Institute Molecular Screening Center.
TAAR1 ag: human TAAR1 agonists, primary screen, Fluo-8 calcium fluorescence, CHO RD-HGA16 cells; Trace amine-associated receptor 1 (Homo sapiens), Q96RJ0; vehicle wells 0%, saturating PEA agonist 100%; activation, % at 3 µM; 360,000 compounds, 0.99% hits; AID 624467, 2012;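 active means activation above the mean activation of all test compounds in the run plus 3 SD, cut at about 38% in these data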
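System: CHO-derived RD-HGA16 cells with stable Gα16 and human TAAR1. Times: 17-24 h plating, Fluo-8 75 min 37 °C, 30 min RT. Measured by: calcium-sensitive Fluo-8 signal, excitation 470-495, emission 515-575 nm. Read-out basis: % activation relative to PEA EC100 response. Control set: DMSO and PEA EC100. Repeats: no replicates (n 1).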
TAAR1 antagonist: human TAAR1 antagonists, primary screen, Fluo-8 calcium fluorescence, CHO RD-HGA16 cells. Trace amine-associated receptor 1 (Homo sapiens), Q96RJ0. antagonist. inhibition, % at 3 µM. 360,000 compounds, 1.5% hits. AID 624466, 2012;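 active means inhibition above a per-plate cutoff, the mean inhibition of test compounds on that plate plus 3 SD, cut at about 49% in these data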;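 further: 0% = DMSO plus EC80 beta-PEA response and 100% = DMSO alone without agonist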
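Material: CHO RD-HGA16 cells bearing hTAAR1; compound dosing: one-point dosing, 3 µM nominal final; schedule: dye loading 75 min at 37 °C, then 30 min room temperature; measured by: calcium fluorescence with Fluo-8; control set: vehicle and agonist controls; replication: n of 1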
OX1R antag-1: OX1R (HCRTR1) antagonists, primary screen, fluorescence, CHO/OX1R cells, Fluo-8 calcium, orexin A. Fluo-8 calcium fluorescence. inhibition, % at 5 µM. 330,000 compounds, 0.43% hits. AID 434989, 2010;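 active means inhibition above its plate's threshold, mean inhibition of all tested compounds on the plate plus 3 SD, cut at about 37% in these data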;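 further: 0% = orexin A challenge wells and 100% = SB-334867-A antagonist wells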
Target sequence (O43613 whole entry, looked up): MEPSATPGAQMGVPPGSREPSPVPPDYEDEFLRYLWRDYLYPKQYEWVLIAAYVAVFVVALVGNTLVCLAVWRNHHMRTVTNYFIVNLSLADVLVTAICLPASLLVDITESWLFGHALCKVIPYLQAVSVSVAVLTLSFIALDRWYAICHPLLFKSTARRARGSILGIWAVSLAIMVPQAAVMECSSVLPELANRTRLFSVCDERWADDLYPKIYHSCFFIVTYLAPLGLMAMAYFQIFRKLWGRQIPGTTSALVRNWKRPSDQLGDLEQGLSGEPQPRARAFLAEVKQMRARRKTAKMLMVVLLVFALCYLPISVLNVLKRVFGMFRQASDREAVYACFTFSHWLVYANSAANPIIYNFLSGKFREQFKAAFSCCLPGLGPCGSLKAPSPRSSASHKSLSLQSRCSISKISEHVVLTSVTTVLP
GPR7 antag: GPR7 receptor antagonists, primary screen, cell-based, fluorescence, single concentration; 290,000 compounds, 1.1% hits; GPR7-expressing cells, fluorescence antagonist assay; inhibition, % at 4.4 µM; AID 1861, 2009; in the data active means inhibition above about 16%, passing the limit was not always enough;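 further: cells stimulated with the agonist NPW; 0% = agonist with vehicle and 100% = vehicle without agonist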
OX1R antag-2: antagonists of human orexin 1 receptor (OX1R) | 330,000 compounds, 1.8% hits | AID 485270, 2010 | inhibition, % at 6.6 µM | OX1R-expressing cells, FRET antagonist read-out | Orexin/Hypocretin receptor type 1 (Homo sapiens), O43613; in the data active means inhibition mostly above about 38%, no sharp cut-off; inactive means mostly below about 40%;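 further: 0% = agonist challenge alone and 100% = reference antagonist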
CHO parental Ca: ATP-evoked calcium signal inhibitors, parental CHO, primary screen, counter-screen for OX1R antagonist project, cell-based, fluorescence, Fluo-8 calcium dye; 330,000 compounds, 0.63% hits; inhibition, % at 5.6 µM; parental CHO-K1, ATP-induced calcium, Fluo-8 fluorescence; AID 463079, 2010;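 active means inhibition above that plate's mean sample inhibition plus 3 SD, cut at about 26% in these data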;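 further: 0% = ATP-challenged DMSO wells and 100% = DMSO wells without ATP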
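Assay system: untransfected parental CHO cell line. Also added: ATP agonist challenge. Dosing: one dose, 5.6 µM nominal. Measured by: Fluo-8 fluorescence. Read-out: % inhibition. Benchmarks: ATP wells versus no-ATP DMSO wells. Repeats: no replicates.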
TAAR1 ag conf: human TAAR1 agonists, retest of hits, confirmation, Fluo-8 calcium fluorescence, CHO RD-HGA16 cells. shares compounds with TAAR1 ag. AID 651783, 2012. activation, % at 3 µM. scaled: DMSO 0%, maximal phenethylamine 100%. 2,400 compounds, 82% hits;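 active means activation above a cutoff set at the run's mean compound activation plus 3 SD, cut at about 39% in these data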
Ga16 nonsel ag: nonselective calcium mobilization agonists, CHO-Ga16 cells, counter-screen for hTAAR1 agonist project, cell-based, fluorescence, CHO-Ga16 parental line; shares compounds with TAAR1 ag; Fluo-8 calcium fluorescence; normalized to maximal ATP response, DMSO zero; activation, % at 3 µM; 2,400 compounds, 50% hits; AID 651787, 2012;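 active means activation above the run cutoff, the mean activation over all tested wells plus 3 SD, cut at about 12% in these data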;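 further: 0% = DMSO wells and 100% = maximal ATP response on the peak over basal ratio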
TAAR1 desens: TAAR1 desensitization by agonist hits, confirmation, counter-screen for TAAR1 agonist project, cell-based, fluorescence, tachyphylaxis; inhibition, % at 3 µM; shares compounds with TAAR1 ag; AID 651951, 2012; CHO RD-HGA16 hTAAR1, Fluo-8 calcium, beta-PEA response inhibition; 2,400 compounds, 46% hits;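 active means inhibition above the run cutoff, the mean inhibition of all test compounds plus 3 SD, cut at about 49% in these data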;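 further: beta-PEA stimulus applied at its EC80; loss of beta-PEA calcium signal after compound pretreatment read as receptor desensitization; 0% = DMSO with beta-PEA at EC80 and 100% = DMSO alone without agonist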
Ga16 nonsel ant: inhibition of ATP-evoked calcium response in CHO-Ga16 cells, counter-screen for TAAR1 agonist project, cell-based, fluorescence | shares compounds with TAAR1 ag | 2,400 compounds, 39% hits | inhibition, % at 3 µM | CHO-Ga16 ATP-induced calcium, Fluo-8 fluorescence;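 active means inhibition above the plate's mean compound inhibition plus 3 SD, computed per plate, cut at about 22% in these data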;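 further: 0% = EC80 ATP with DMSO and 100% = DMSO wells without ATP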
Active calls of the source: *; . = no result shown. Compounds with a hit are over-represented: about 4.6% of the library has one in this group of screens.

SMILES	TAAR1 ag	TAAR1 antagonist	OX1R antag-1	GPR7 antag	OX1R antag-2	CHO parental Ca	TAAR1 ag conf	Ga16 nonsel ag	TAAR1 desens	Ga16 nonsel ant
Clc1ccc(/C=N/Nc2ncnc3ccccc23)cc1Cl	45*	14	-12	-2	22	-20	19	13*	14	-2
O=C(N[C@@H](Cc1cccnc1)C(=O)N1CCC[C@H]1C(=O)NCCc1ccccc1Cl)c1ccccc1	55*	77*	.	.	.	.	92*	7	90*	2
CCN=C1NC(c2ccc(F)cc2)C(C(=O)OC)=C(C)N1Cc1cccc(C(F)(F)F)c1 (stereo not drawn)	92*	95*	.	.	.	.	71*	39*	76*	57*
Cc1cc(-c2csc(N)n2)c(C)n1CCC(C)C	2	-11	-14	-6	15	-15	.	.	.	.
CCOC(=O)[C@]12CCCC=C1N(Cc1ccc3c(c1)OCO3)C(=O)[C@H](CC(=O)NCCc1ccccc1OC)C2	74*	28	.	.	.	.	75*	-2	69*	10
CC(NC(=O)COC(=O)c1ccc([N+](=O)[O-])o1)c1ccccc1 (stereo not drawn)	5	-20	-16	.	33	-7	.	.	.	.
S=c1nc(NCCc2ccccc2Cl)c2ccccc2[nH]1	52*	45	.	-13	.	.	33	11	20	22*
Cc1cccc(C)c1Cn1c(C)c(C(=O)NCc2ccc([N+](=O)[O-])cc2)sc1=O	62*	49*	.	.	.	.	47*	29*	53*	41*
CCCCCCCCN1C(=O)[C@@H](CC(=O)NCCCN2CCCC2=O)C[C@@]2(C(=O)OC)C1=C[C@H](C(C)(C)C)O[C@@H]2C	-2	-24	.	.	.	.	.	.	.	.
O=C(NCc1cccnc1)c1[nH]c(C(F)(F)F)nc1-c1ccccc1	1	-6	.	.	.	.	.	.	.	.
FC(F)(F)c1cc(CCN2CCNC[C@H]2Cc2cccc3ccccc23)cc(C(F)(F)F)c1	84*	95*	-4	.	12	28	51*	28*	40	40*
OC[C@@H]1CN(CCc2ccccc2)C[C@H](n2cnc3c(NCc4ccc(F)cc4)ncnc32)O1	66*	1	.	.	.	.	75*	1	23	1
Cc1ccccc1C(=O)N[C@@H](Cc1cccnc1)C(=O)N1CCC[C@H]1C(=O)NCCc1ccccc1Cl	41*	48	.	.	.	.	84*	19*	84*	4
C[C@@H]1CCCCO[C@@H](CN(C)Cc2ccncc2)[C@@H](C)CN([C@H](C)CO)C(=O)c2cc(NC(=O)c3ccccc3)ccc2O1	1	-7	.	.	.	.	.	.	.	.
COc1cccc(NC(=O)COc2cccc(-n3cnnn3)c2)c1	5	18	-4	10	9	9	.	.	.	.
COc1ccc(S(=O)(=O)N2CCN(c3ncccn3)CC2)cc1[N+](=O)[O-]	94*	27	-20	13	6	6	9	7	1	5
COC(=O)C1=C(C)N(C)C(=NCc2ccccc2)NC1c1ccc(F)cc1 (stereo not drawn)	3	7	.	.	.	.	.	.	.	.
O=C(NCc1ccccc1)N1CCN(c2ccc(Cl)c(Cl)c2)CC1	95*	101*	38	14	47	42*	18	10	43	36*
O=C(c1[nH]c(C(F)(F)F)nc1-c1ccccc1)N1CCc2ccccc2C1	81*	11	.	.	.	.	93*	4	56*	1
COc1ccc(Nc2cc(C)c3c(O)cccc3n2)cc1	.	.	-10	3	32	-10	.	6	.	13
CCCOc1ccc(C(=O)NNC(=S)NC(=O)c2cc(-c3ccc(Cl)cc3)nc3ccccc23)cc1	62*	85*	12	-6	29	12	105*	78*	103*	94*
C/C(Nc1ccc(Cl)c(Cl)c1)=C1/CCOC1=O	1	-4	.	.	.	.	.	.	.	.
CC(C)[C@H](NC(=O)CC1CCCC1)C(=O)N1CCC[C@H]1C(=O)NCCc1ccccc1Cl	65*	57*	.	.	.	.	85*	-1	86*	2
CC1CCCCC1NC(=O)CSc1nnc(-c2ccco2)n1N (stereo not drawn)	73*	24	.	.	.	.	15	3	-5	3
CCOc1cc(C)c(S(=O)(=O)NC2CC(C)(C)NC(C)(C)C2)cc1C	1	8	-19	-2	26	-21	.	.	.	.
C/C=C(/C)C(=O)O[C@@H]1[C@H](OC(=O)C=C(C)C)c2c(ccc3ccc(=O)oc23)OC1(C)C	9	-4	-24	-9	18	-6	.	.	.	.
CCOc1ccc(NS(=O)(=O)c2ccc(C(=O)NCc3ccccn3)cc2)cc1	71*	38	3	.	13	7	120*	59*	67*	30*
COc1ccc(N2C(=O)CN(Cc3ccc(OC)c(OC)c3)C2=S)cc1	154*	31	-20	1	19	-3	13	3	3	7
CC(C)COC(=O)NCCCOC(=O)Nc1ccccc1	0	0	-32	-8	31	-12	.	.	.	.
